Screens from PubChem BioAssay.
SMARCA2 act: increases SMARCA2 function in MMTV reporter cells. MG213 cells, MMTV-luciferase reporter, dexamethasone, overnight. activation, % at 9.1 µM. 1% of 370,000 active; in the data active = activation above about 7.8%;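 also: 0% = vehicle wells and 100% = reference activator wells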
ARFGAP1 inh: rat ARFGAP1 inhibition; 0.26% of 360,000 active; inhibition, % at 16.5 µM; Arfgap1-stimulated ARF1 GTP hydrolysis, GDP FP detection; Q62848;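 active = inhibition above a per-plate limit, mean inhibition of low control wells plus 3 SD, cut at about 25% in these data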;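 also: 0% = DMSO wells with enzyme and 100% = wells lacking Arfgap1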
Target sequence (Q62848 1-136 limits assumed): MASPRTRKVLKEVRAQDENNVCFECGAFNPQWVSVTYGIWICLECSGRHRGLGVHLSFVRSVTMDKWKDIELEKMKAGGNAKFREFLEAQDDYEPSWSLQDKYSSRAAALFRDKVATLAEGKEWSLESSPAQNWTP
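Material: truncated rat Arfgap1 GAP domain; Incubation: compound-enzyme preincubation 20 min, reaction 120 min, detection 60 min, 25 °C; Read-out: percent inhibition of Arfgap1-stimulated GTP hydrolysis; Technique: FP, GDP Alexa 633 tracer displaced from anti-GDP antibody, 620/688 nm; Controls: No-Arfgap1 wells (100%) versus DMSO full-reaction wells (0%); Replication: single well per compound.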
esBAF inh: inhibitors of esBAF chromatin remodeling in mouse ES cells; Bmi1-luciferase knock-in reporter, 24 h; 100% = twice the neutral-well signal; reporter increase, % at 12.5 µM; 2% of 350,000 active; in the data active = activation above about 40%;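 also: 0% = median of the plate's neutral control wells and 100% = double that signal; a rise in the Bmi1 reporter signal indicates esBAF inhibition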
ASAP1 inh: ASAP1 ArfGAP inhibition. 0.19% of 360,000 active. Q9ULH1. ASAP1-stimulated ARF1 GTP hydrolysis, GDP FP detection. inhibition, % at 16.5 µM; in the data active = inhibition above about 25%;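 also: 0% = vehicle with enzyme and substrate and 100% = no enzyme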
Target sequence (Q9ULH1 325-724 limits assumed): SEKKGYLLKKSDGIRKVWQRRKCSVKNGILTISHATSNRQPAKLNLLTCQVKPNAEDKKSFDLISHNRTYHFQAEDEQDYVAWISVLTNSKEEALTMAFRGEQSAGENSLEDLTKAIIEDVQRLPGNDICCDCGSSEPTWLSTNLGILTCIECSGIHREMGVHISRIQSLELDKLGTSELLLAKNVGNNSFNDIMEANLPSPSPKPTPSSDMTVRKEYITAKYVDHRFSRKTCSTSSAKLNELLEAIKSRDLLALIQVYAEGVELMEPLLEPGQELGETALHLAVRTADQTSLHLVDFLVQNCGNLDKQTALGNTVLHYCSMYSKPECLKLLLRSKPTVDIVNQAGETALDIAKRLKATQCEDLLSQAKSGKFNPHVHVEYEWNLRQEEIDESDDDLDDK
* hit, by the source's call; ? = inconclusive; · = no result given. The list is not random: actives were taken first. Their share in the collection is about 2.6%.

SMILES	SMARCA2 act	ARFGAP1 inh	esBAF inh	ASAP1 inh
CC(C)CN1C(=O)c2ccc(NC(=O)c3ccccc3F)cc2C1=O	0	14	47*	-5
COc1ccc2cc(-c3cccnc3)ncc2c1	7	-9	33	18
O=C(O)c1ccc2c3n(nc2c1)-c1ccc(Cl)cc1CO3	4	11	·	-16
O=C(NCC1CC1)c1ccc2c3n(nc2c1)-c1ccc(Cl)cc1CO3	6	0	44*	-11
Cc1c(C(=O)/C=C/c2ccccc2F)c2cc(O)ccc2n1C	2	13	57*	4
CC1(C)NC(=O)N(CCOCCOc2ccc3ccccc3c2Br)C1=O	0	7	?	4
CCCNC(=O)Nc1ccc2c(c1)C(=O)N(C)C[C@H](OC)[C@H](C)CN(Cc1ccncc1)[C@@H](C)CO2	·	·	-7	·
O=C(NCC[C@H]1CC[C@@H](NS(=O)(=O)Cc2ccccc2)[C@@H](CO)O1)C1CC1	·	·	5	·
COc1ccc(S(=O)(=O)N(C)C[C@H]2OCCCC[C@H](C)Oc3ccc(NC(=O)C4CCCCC4)cc3C(=O)N([C@@H](C)CO)C[C@@H]2C)cc1	·	·	0	·
O=C(Nc1cccc2ccccc12)c1ccc2sc([C@@H]3O[C@H](CO)[C@@H](O)[C@H]3O)nc2c1	1	6	42*	-14
Cc1csc(C(C#N)C(=O)c2cc3ccccc3o2)n1 (configuration not stated)	3	-3	46*	-2
Cn1cccc1/C=C1\Cc2ccccc2C1=O	6	0	53*	-2
C[C@@H]1CN([C@H](C)CO)C(=O)CCCn2cc(nn2)CO[C@@H]1CN(C)CC1CCCC1	·	·	-1	·
Cc1noc(C)c1S(=O)(=O)Nc1ccc2c(c1)C(=O)N([C@H](C)CO)C[C@H](C)[C@@H](CN(C)C(=O)Cc1ccccc1)OCCCC[C@H](C)O2	·	·	7	·
Cc1cccc(C(=O)Nc2ccc3ccccc3c2)c1	3	7	47*	1
COC(=O)c1sc2nc(CSc3nc4ccc(C)cc4[nH]3)[nH]c(=O)c2c1C	-2	-8	-4	2
Nc1ncnc(N)c1N=Nc1ccccc1	7	2	-20	6
C=CCC1(CC=C)CCCN1C(=O)C1CCC(=O)N(CCc2ccc(OC)cc2)C1 (configuration not stated)	1	10	69*	-3
CCN(CC)c1ccc2cc(C(=O)Nc3ccccn3)c(=O)oc2c1	3	-6	49*	-5
CNC(=O)c1ccc(NC(=O)c2ccc3c(=O)n4c(nc3c2)CCC4)cc1	-1	2	-3	-6
COc1cc(/C=N/NS(=O)(=O)c2ccc3ccccc3c2)ccc1OCCN1CCOCC1	10*	9	3	5
Cc1ccc(C(=O)NCCn2cc(SCC(=O)Nc3nnc(C)s3)c3ccccc32)cc1	-3	-9	58*	-16
CSc1ccccc1NC(=O)c1cc2ncc(Br)cn2n1	5	-4	55*	-10
C[C@@H]1CCCCO[C@@H](CN(C)CC2CC2)[C@@H](C)CN([C@H](C)CO)C(=O)c2cc(NC(=O)Nc3ccc(C(F)(F)F)cc3)ccc2O1	·	·	-5	·
S=C(c1ccc(-c2ccc(Cl)c(Cl)c2)o1)N1CCOCC1	·	·	45*	·
SMILES	SMARCA2 act	ARFGAP1 inh	esBAF inh	ASAP1 inh
Cn1cnc(S(=O)(=O)N2C[C@H](O)COC[C@@H]3O[C@H](CC(=O)N4CCN(c5ccccc5)CC4)CC[C@H]32)c1	·	·	-1	·
COc1ccc(C(=O)NCCC2=CCCCC2)cc1OC	7	10	50*	-8
O=[N+]([O-])c1ccc(-c2cn3c(n2)SCC3)cc1	-3	18	60*	3
COc1cccc(-c2cc(C(F)(F)F)nc(-n3cc(Cl)cn3)n2)c1	-6	-11	-5	8
C[C@H](O)[C@@H]1CN2CCc3c([nH]c4cccc(-c5ccccc5)c34)[C@@H]2C[C@@H]1N(C)CC1CCCCC1	1	·	·	·
CN(C)c1nc(-c2ccc([N+](=O)[O-])cc2)cs1	1	-6	67*	-9
COCC(=O)Nc1ccc2c(c1)OC[C@@H](C)N(C(=O)C1CCCC1)C[C@H](C)[C@H](OC)CN(C)C2=O	·	·	-2	·
O=C(c1ccc(-c2cccc(C(F)(F)F)c2)o1)N1CCOCC1	4	6	71*	-5
CCc1nnc(NC(=S)Nc2ccccc2)s1	7.8*	7	·	-8
Cc1cc(NO)nc(-c2ccc(Br)cc2)n1	6	-1	51*	-2
COC(=O)c1sc(NC(=O)c2oc3ccccc3c2C)nc1C	7	0	60*	16
CC1CCC2(CC1)NC(=O)N(CC(=O)NCCc1c[nH]c3ccccc13)C2=O (configuration not stated)	0	-11	-2	-3
CC1(C)CSC(=NCCc2ccccc2)N1	-1	5	45*	5
Cc1ccc(S(=O)(=O)Nc2ccc3c(c2)CC(=O)N([C@H](C)CO)C[C@H](C)[C@H](CN(C)C(=O)Nc2ccc4c(c2)OCO4)O3)cc1	·	·	-3	·
Cc1cccc(NC(=O)c2ccoc2C)n1	2	-6	45*	-4
O=C(N[C@@H]1CC[C@@H](CCNS(=O)(=O)c2cccc(Cl)c2)O[C@@H]1CO)c1ccc(F)cc1	·	·	4	·
CC1CC(C)CN(C(=O)c2cc3ccccc3o2)C1 (configuration not stated)	2	4	58*	0
C[C@@H]1CN([C@H](C)CO)C(=O)c2cccc(NS(=O)(=O)c3cn(C)cn3)c2O[C@@H]1CN(C)Cc1ccccc1	·	·	-2	·
COc1ccc(NC(=O)c2ccc(Br)o2)cc1	6	0	·	6
O=C(Nc1ccc2c(c1)OCCO2)c1cccc(Cl)c1Cl	1	-7	88*	-4
CCc1cc2c(=O)c(-c3ccc4c(c3)OCCO4)coc2cc1OC(=O)c1ccco1	7	1	-6	-5
CC1(C)NC(=O)N(CC(=O)OCc2cc(=O)n3cc(Br)ccc3n2)C1=O	-1	-3	·	15
Cc1ccc(OCCn2c(=O)sc3ccccc32)cc1	7	8	76*	-2
CN(CCc1ccccn1)c1ccccc1	0	-3	48*	-16
O=C(Nc1ccc2c(c1)Cc1ccccc1-2)c1ccc(Br)o1	2	9	51*	-7
SMILES	SMARCA2 act	ARFGAP1 inh	esBAF inh	ASAP1 inh
CCCNC(=O)N1C[C@@H]2[C@H](c3ccccc31)[C@@H](CO)N2C(=O)CN1CCOCC1	·	·	1	·
COc1ccc(SC[C@H](CC(C)C)N2CCN(C)CCC2=O)cc1	5	-9	26	-14
COc1ccc(C(=O)Nc2cc3c(cc2Cl)OCCCO3)cc1	5	-6	59*	-12
Cn1c(=O)c2c(-c3ccccc3)n(-c3ccccc3)cc2n(C)c1=O	-1	-13	-12	-2
COc1ccc(C(=O)Nc2nc3ccccc3[nH]2)cc1	-4	5	-69	-3
CCc1ccc2nc3nc(C)cc(C)c3c(N)c2c1	6	5	0	0
Cc1ccc(NC(=O)COc2ccc3c(c2)CCC3)nc1	3	-1	17	1
S=C(NCc1ccccc1)Nc1ccc2ccccc2c1	2	9	80*	7
CCN(C1CCCCC1)S(=O)(=O)c1ccc(OC)c(C)c1	1	10	0	-10
OC(c1ccccc1)c1nc(-c2cc3ccccc3o2)cs1 (configuration not stated)	4	3	47*	6
CC1CC1C(=O)Nc1nc(-c2ccccn2)cs1 (configuration not stated)	2	-5	51*	-11
CC(Sc1nc2ccccc2c(=O)n1C)C(=O)Nc1ccc2c(c1)OCCO2 (configuration not stated)	-2	0	-12	-7
